Experimental findings from ChEMBL document CHEMBL4118047, “Antiplasmodial Sesquiterpenoid Lactones from Trichospira verticillata: Structure Elucidation by Spectroscopic Methods and Comparison of Experimental and Calculated ECD Data” (J Nat Prod, 2017) are described below.

Each structure is given as a SMILES string.

One test concerns Plasmodium falciparum. Briefly: Antiplasmodial activity against Plasmodium falciparum Dd2 after 72 hrs by SYBR Green I dye-based assay. The format is functional, organism-based. The note with it: Dd2, 72 h. The essentials: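 Ring-stage Dd2 cultures at 1% hematocrit and 1% parasitemia grown 72 h at 37 °C under 5.05% CO₂/4.93% O₂/90.2% N₂ with increasing drug concentrations. Viability read by SYBR Green I DNA quantitation in lysis buffer (0.4 μL dye/mL). IC₅₀ by nonlinear regression. Mean of three independent determinations, each in duplicate, ±SEM.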

The next test deals with HEK293. The test can be described thus: Cytotoxicity against HEK293 cells assessed as reduction in cell viability after 24 hrs by resazurin dye based assay. To be noted: Homo sapiens, HEK293, 24 h. The essentials:
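10,000 HEK293 cells per well allowed to adhere, then medium replaced with medium containing varying compound amounts for 24 h. Resazurin sodium salt (0.125 mg/mL, 10 μL per well) added for 2 h. Viability from fluorescence at 585 nm, excitation 540 nm.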
(Alamar Blue is a resazurin reagent that responds to reducing activity.)

A further test has as its system A2780. The test can be described thus: Antiproliferative activity against human A2780 cells after 2 days by alamar blue assay. To be noted: A2780, 48 h. Format: functional, cell-based.

Usually IC50 stands for the concentration that inhibits the measured activity by half. In turn, `C[C@@H]1CC[C@H]2[C@@H](C)C(=O)O[C@@H]3O[C@@]4(C)CC[C@@H]1[C@]32OO4` [ARTEMISININ] gave an IC50 in the test with Plasmodium falciparum of 0.007 µM.
Consider `C=C(C)C(=O)O[C@H]1C/C(C)=C\C(=O)/C=C(\C)[C@@H](O)[C@@H]2OC(=O)C(COC(C)=O)=C12`, for which the figures for the IC50 in the test with Plasmodium falciparum and in the test with HEK293 were 37.1 µM and 56 µM, respectively.
Regarding `C=C(C)C(=O)O[C@@H]1C/C(C)=C\[C@@]2(O)C=C(C)[C@H](O2)[C@H]2OC(=O)C(COC(C)=O)=C12`, the IC50 in the test with Plasmodium falciparum worked out at 44.3 µM; in the test on HEK293, 58.8 µM.
On to `C=C(C)C(=O)O[C@H]1C/C(C)=C\C(=O)/C=C(C)/C=C2/OC(=O)C(COC(C)=O)=C21`, for which the IC50 with Plasmodium falciparum worked out at 1.49 µM; with HEK293, 3.5 µM; in the test on A2780 it was 0.21 µM.
For the molecule `C=C(C)C(=O)O[C@H]1C/C(C)=C\C(=O)C[C@@]2(C)O[C@H]2[C@H]2OC(=O)C(COC(C)=O)=C12`, the IC50 is 12.1 µM in the test on Plasmodium falciparum and 23.8 µM with HEK293.
